Legend:
[1] = biological target: T1, A disintegrin and metalloproteinase with thrombospondin motifs 5 (Homo sapiens, UniProt Q9UNA0); assay: Inhibition of human recombinant ADAMTS-5 using QTVTWPDMELPLPRNITEGEARGSVIL-TVKPIFEVSPSPL(biotinyl)K as substrate incubated 10 mins prior to substrate addition measured after 3 hrs by spectrophotometry
T1 sequence (Q9UNA0 whole entry): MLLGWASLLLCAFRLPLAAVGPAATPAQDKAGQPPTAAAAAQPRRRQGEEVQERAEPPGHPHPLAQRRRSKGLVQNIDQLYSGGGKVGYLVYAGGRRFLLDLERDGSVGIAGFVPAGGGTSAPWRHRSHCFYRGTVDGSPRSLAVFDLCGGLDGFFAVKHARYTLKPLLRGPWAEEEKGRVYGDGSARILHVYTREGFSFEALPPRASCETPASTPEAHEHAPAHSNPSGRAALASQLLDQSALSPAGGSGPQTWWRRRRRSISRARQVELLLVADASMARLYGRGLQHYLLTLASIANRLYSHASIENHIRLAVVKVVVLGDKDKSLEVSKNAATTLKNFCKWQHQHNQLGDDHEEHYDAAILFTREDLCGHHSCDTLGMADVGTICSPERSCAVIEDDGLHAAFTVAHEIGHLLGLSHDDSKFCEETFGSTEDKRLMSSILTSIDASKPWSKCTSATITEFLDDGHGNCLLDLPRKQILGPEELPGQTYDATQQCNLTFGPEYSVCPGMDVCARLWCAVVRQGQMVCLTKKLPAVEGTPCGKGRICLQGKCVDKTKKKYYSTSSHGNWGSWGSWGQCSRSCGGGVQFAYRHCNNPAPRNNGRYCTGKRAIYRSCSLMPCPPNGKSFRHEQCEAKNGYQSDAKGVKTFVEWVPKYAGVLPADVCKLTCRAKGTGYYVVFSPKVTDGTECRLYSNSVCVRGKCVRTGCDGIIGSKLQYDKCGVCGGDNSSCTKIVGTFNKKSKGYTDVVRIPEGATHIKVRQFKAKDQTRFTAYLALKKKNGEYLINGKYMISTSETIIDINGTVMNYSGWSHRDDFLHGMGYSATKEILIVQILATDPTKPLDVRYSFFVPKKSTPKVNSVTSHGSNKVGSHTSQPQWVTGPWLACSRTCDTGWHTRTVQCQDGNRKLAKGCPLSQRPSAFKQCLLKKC

[2] = Solubility of the compound at 100 uM; format: physicochemical
[3] = biological target: T2, A disintegrin and metalloproteinase with thrombospondin motifs 4 (Homo sapiens, UniProt O75173); assay: Inhibition of human recombinant ADAMTS-4 using QTVTWPDMELPLPRNITEGEARGSVIL-TVKPIFEVSPSPL(biotinyl)K as substrate incubated for 10 mins prior to substrate addition measured after 3 hrs by spectrophotometry
T2 sequence (O75173 whole entry): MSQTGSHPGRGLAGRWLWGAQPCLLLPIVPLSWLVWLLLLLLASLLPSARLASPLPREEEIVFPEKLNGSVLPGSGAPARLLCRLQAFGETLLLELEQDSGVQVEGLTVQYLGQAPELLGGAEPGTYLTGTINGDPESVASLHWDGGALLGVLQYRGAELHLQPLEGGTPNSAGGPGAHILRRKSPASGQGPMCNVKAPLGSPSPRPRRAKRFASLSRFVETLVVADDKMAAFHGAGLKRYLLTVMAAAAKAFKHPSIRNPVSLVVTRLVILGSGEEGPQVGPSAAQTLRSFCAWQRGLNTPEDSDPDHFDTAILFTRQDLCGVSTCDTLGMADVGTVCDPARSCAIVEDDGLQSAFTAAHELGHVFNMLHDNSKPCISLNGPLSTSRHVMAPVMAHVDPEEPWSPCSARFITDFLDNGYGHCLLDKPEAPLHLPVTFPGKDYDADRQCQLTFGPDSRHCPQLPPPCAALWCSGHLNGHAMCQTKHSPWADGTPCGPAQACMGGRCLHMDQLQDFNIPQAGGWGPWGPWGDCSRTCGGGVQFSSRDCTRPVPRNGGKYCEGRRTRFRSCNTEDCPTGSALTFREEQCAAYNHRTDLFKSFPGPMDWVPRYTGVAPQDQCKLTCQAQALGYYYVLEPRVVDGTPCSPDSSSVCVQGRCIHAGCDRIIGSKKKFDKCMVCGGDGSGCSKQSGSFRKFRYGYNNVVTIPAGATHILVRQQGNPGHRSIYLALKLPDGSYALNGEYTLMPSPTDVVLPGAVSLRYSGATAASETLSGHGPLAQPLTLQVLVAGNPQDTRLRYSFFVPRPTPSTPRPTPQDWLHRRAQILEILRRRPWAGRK
Method in brief: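 It was then added to streptavidin wells coated with the biotinylated 41-mer aggrecan peptide and reacted for 3 h at 37 °C. Cleavage product was detected by BC-3 anti-ARGxx ELISA with HRP and TMB, read at 450 nm.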

[4] = biological target: T3, A disintegrin and metalloproteinase with thrombospondin motifs 5 (Homo sapiens) (UniProt Q9UNA0); assay: Inhibition of human recombinant ADAMTS-5 using QTVTWPDMELPLPRNITEGEARGSVIL-TVKPIFEVSPSPL(biotinyl)K as substrate at 100 uM incubated 10 mins prior to substrate addition measured after 3 hrs by spectrophotometry
T3 sequence (whole entry): T1 sequence (Q9UNA0 whole entry)

[5] = biological target: T3, A disintegrin and metalloproteinase with thrombospondin motifs 5 (Homo sapiens); assay: Inhibition of human recombinant ADAMTS-5 using bovine articular aggrecan as substrate incubated 20 mins prior to substrate addition measured after 48 hrs by spectrophotometry
Method in brief: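 ADAMTS-5 (3.4 µL of 600 nM stock) was pre-incubated 20 min at 37 °C with compound or 4% DMSO vehicle in Tris/NaCl/CaCl₂/Brij35, pH 7.5. Bovine articular aggrecan (50 µg/mL final) was added for 48 h at 37 °C, then stopped with EDTA. Samples were bound to PVDF and digested with chondroitinase ABC and keratanase. The ARGSVIL neoepitope was detected by BC-3 ELISA with TMB, read at 450 nm.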

| Compound | IC50 [1] [nM] | other results |
| --- | --- | --- |
| O=C(COc1ccc(Cl)cc1)NNC(=S)NCCCn1ccnc1 | 1600 |  |
| O=C(NNC(=S)NCCCCC1CCCCC1)C1CNc2cc(Cl)ccc2O1 (stereo not given) | 1260 |  |
| O=C(COc1ccc(OCc2ccccc2)cc1)NNC(=S)NCc1ccc(-c2ccccc2)cc1 | 1000 |  |
| O=C(COc1ccc(Cl)cc1)NNC(=S)N1CCC(Cc2ccccc2)CC1 | 1600 |  |
| O=C(COc1ccc(-c2ccccc2)cc1)NNC(=S)NCc1ccc(-c2ccccc2)cc1 | 60000 | solubility [2]: Insoluble |
| O=C(COc1ccc(Cl)cc1)NNC(=S)NCc1ccccc1-c1ccccc1 | 490 | IC50 [3]: 2900 nM |
| O=C(COc1ccc([N+](=O)[O-])cc1)NNC(=S)NCc1ccc(-c2ccccc2)cc1 | 4000 |  |
| O=C(COc1ccc(Cl)cc1)NNC(=S)NCc1cccnc1 | 100000 | inhibition [4]: 50% |
| O=C(COc1cccc(Cl)c1)NNC(=S)NCc1ccc(-c2ccccc2)cc1 | 2100 |  |
| O=C(CNc1ccc(Cl)cc1)NNC(=S)NCc1ccc(-c2ccccc2)cc1 | 6300 |  |
| O=C(COc1ccc(Cl)cc1)Nn1ccn(Cc2ccc(-c3ccccc3)cc2)c1=S | > 100000 | inhibition [4]: < 30% |
| O=C(COc1cccc2ccccc12)NNC(=S)NCCCCC1CCCCC1 | 880 | IC50 [3]: 1000 nM |
| O=C(COc1ccc(Cl)cc1)NCC(S)C(=O)NCCc1ccccc1 (stereo not given) | 8700 |  |
| O=C(Cc1ccc(-c2ccccc2)cc1)NNC(=S)NCCc1ccc(Cl)cc1 | 5200 |  |
| O=C(COc1ccc(Cl)cc1)NNC(=S)NCc1ccccc1 | 12600 |  |
| O=C(COc1ccccc1)NNC(=S)NCc1ccc(-c2ccccc2)cc1 | 10000 |  |
| COc1ccc(OCC(=O)NNC(=S)NCc2ccc(-c3ccccc3)cc2)cc1 | 1700 |  |
| O=C(NNC(=S)NCc1ccc(-c2ccccc2)cc1)C1CNc2cc(Cl)ccc2O1 (stereo not given) | 3300 |  |
| O=C(COc1ccc(C(F)(F)F)cc1)NNC(=S)NCCCCC1CCCCC1 | 540 | IC50 [3]: 610 nM |
| O=C(NNC(=S)NCCCCC1CCCCC1)c1ccc(Cl)cc1 | 670 | inhibition [5]: Dose-dependent effect; IC50 [3]: 1400 nM |
| CC(C)(Oc1ccc(Cl)cc1)C(=O)NNC(=S)NCc1ccc(-c2ccccc2)cc1 | 6900 |  |
| O=C(COc1ccc(Cl)cc1)NCC(=S)NCc1ccc(-c2ccccc2)cc1 | > 100000 | inhibition [4]: < 30% |
| COc1ccc(OCC(=O)NNC(=S)NCCCCC2CCCCC2)cc1 | > 100000 | inhibition [4]: 50% |

| Compound | IC50 [1] [nM] | other results |
| --- | --- | --- |
| O=C(COc1ccc(Cl)cc1Cl)NNC(=S)NCc1ccc(-c2ccccc2)cc1 | 1200 |  |
| O=C(COc1cccc2ccccc12)NNC(=S)NCc1ccc(-c2ccccc2)cc1 | 4100 |  |
| O=C(Cc1ccc(-c2ccccc2)cc1)NNC(=S)NCCCCC1CCCCC1 | 300 | IC50 [3]: 730 nM |
| O=C(COc1ccc(Cl)cc1)NNC(=S)NCCCCc1ccccc1 | 1000 |  |
| CN(NC(=S)NCc1ccc(-c2ccccc2)cc1)C(=O)COc1ccc(Cl)cc1 | > 100000 | inhibition [4]: < 30% |
| O=C(NNC(=S)NCc1ccc(-c2ccccc2)cc1)c1ccc(Cl)cc1 | 700 | IC50 [3]: 1600 nM |
| O=C(COc1ccc(Cl)cc1)NNC(=S)NCc1cccc(-c2ccccc2)c1 | 2300 |  |
| O=C(COc1ccccc1)NNC(=S)NCCCCC1CCCCC1 | > 100000 | inhibition [4]: < 20% |
| O=C(COc1ccc(Cl)cc1)NNC(=S)NCCCc1ccccc1 | 1400 | IC50 [3]: 2000 nM |
| O=C(COc1ccc([N+](=O)[O-])cc1)NNC(=S)NCCCCC1CCCCC1 | 810 | IC50 [3]: 790 nM |
| CN(NC(=S)NCCCCC1CCCCC1)C(=O)COc1ccc(Cl)cc1 | > 100000 | inhibition [4]: < 30% |
| O=C(COc1ccccc1Cl)NNC(=S)NCc1ccc(-c2ccccc2)cc1 | 1900 |  |
| CC(=O)NNC(=S)NCCCCC1CCCCC1 | > 100000 | inhibition [4]: < 20% |
| O=C(Cc1nc(-c2ccccc2)no1)NNC(=S)NCCCCC1CCCCC1 | 340 |  |
| O=C(Cc1nc(-c2cnccn2)no1)NNC(=S)NCCCCC1CCCCC1 | 3100 |  |
| CN(CCCCc1ccccc1)C(=S)NNC(=O)COc1ccc(Cl)cc1 | 1100 | IC50 [3]: 1500 nM |
| O=C(COc1ccc2ccccc2c1)NNC(=S)NCc1ccc(-c2ccccc2)cc1 | 3200 |  |
| O=C(COc1ccc(Cl)cc1)NNC(=S)NCCc1ccccc1 | 2800 |  |
| O=C(COc1ccc(Cl)cc1)NNC(=S)NCc1ccc(-c2ccccc2)cc1 | 1200 |  |
| O=C(COc1ccc(Cl)c(Cl)c1)NNC(=S)NCc1ccc(-c2ccccc2)cc1 | 1200 |  |
| O=C(COc1ccc(C(F)(F)F)cc1)NNC(=S)NCc1ccc(-c2ccccc2)cc1 | 1700 |  |
| O=C(COc1ccc(F)cc1)NNC(=S)NCc1ccc(-c2ccccc2)cc1 | 100000 | inhibition [4]: 49% |
